Measured values of several laboratories.
Protocols differ between the studies behind these lines.
Target: Serine/threonine-protein kinase 25 (STK25, Homo sapiens, UniProt O00506)

`O=C(c1ccc(Nc2nccc(-c3cc4ccccc4s3)n2)cc1)N1CCC(N2CCCC2)CC1` gave a remaining binding of 22% (binding; competition with immobilised ligand; 1 µM).
For `N[C@H]1CCN(c2nccc(-c3cnn4ncccc34)n2)C1`, the remaining binding was 100% (binding; 1 µM).
`O=C(c1ccc(Nc2ncc(Cl)c(-c3ccc(Cl)s3)n2)cc1)N1CCC(N2CCCC2)CC1` gave a remaining binding of 22% (binding; competition with immobilised ligand; 1 µM).
`COc1cnc(Nc2cccc(S(N)(=O)=O)c2)nc1N1CCN(c2ccccc2)CC1` has a remaining binding of 100% (binding; competition with immobilised ligand; 1 µM).
`CN(C)C(=O)Cn1cc(-c2nc(C3(c4ccc(-c5cnc(N)nc5)cc4)CC3)no2)cn1` has a remaining binding of 100% (cell-free assay; competition with immobilised ligand; 1 µM).
With `CN(C)c1nccc(-c2cnc3ncccn23)n1` the remaining binding was 100% (binding; 1 µM).
`O=C(NCCCN1CCOCC1)c1ccc(Nc2nccc(-c3cc4ccccc4s3)n2)cc1` gave a remaining binding of 67% (binding; competition with immobilised ligand; 1 µM).
For `C[C@@H](c1ccc(-n2cnc3c(N)ncnc32)cc1)N1CCc2nn(C)c(Cc3ccccc3)c2C1=O`, the remaining binding was 86% (binding; competition with immobilised ligand; 0.1 µM).
For `Nc1ncc2c(n1)-c1c([nH]c3ccc(C#CC4CC4)cc13)CCCC2`, the remaining binding was 100% (binding; competition with immobilised ligand; 1 µM).
`CNC(=O)Nc1ccc2c(c1)CC[C@@]21OC(=O)N(CC(=O)N(Cc2ccc(F)cc2)[C@@H](C)C(F)(F)F)C1=O` gave a remaining binding of 99% (cell-free assay; competition with immobilised ligand; 1 µM).
`COc1ncc2cc3ccccc3nc2c1C#N` gave a remaining binding of 100% (cell-free assay; competition with immobilised ligand; 5 µM).
With `CN(C)c1nccc(-c2cnn3ncccc23)n1` the remaining binding was 90% (binding; 1 µM).
The remaining binding of `CC1=C(C#N)[C@@H](c2ccc3[nH]nc(C)c3c2)C(C#N)=C(c2ccc(Cl)cc2)N1` is reported as 100% (cell-free assay; competition with immobilised ligand; 1 µM).
`F[C@@H]1CCN(c2nccc(-c3cnn4ncccc34)n2)C1` has a remaining binding of 100% (binding; 1 µM).
`O=C(NCCCC1CCCCC1)c1ccc(CNC(=O)c2cnn(-c3ccccc3)c2C(F)(F)F)cc1` gave a remaining binding of 81% (cell-free assay; competition with immobilised ligand; 0.1 µM).
The remaining binding of `c1cnn2ncc(-c3ccnc(N4CCC45COC5)n3)c2c1` is reported as 100% (binding; 1 µM).
With `CN([C@@H]1CCc2c(CC(=O)O)c3cc(S(C)(=O)=O)ccc3n2C1)S(=O)(=O)c1ccc(F)cc1` the remaining binding was 100% (cell-free assay; competition with immobilised ligand; 1 µM).
With `O=C(NCC1CCOCC1)c1n[nH]cc1NC(=O)c1c(F)cccc1F` the remaining binding was 95% (binding; competition with immobilised ligand; 1 µM).
`CC(=O)C1=C(C)N(c2cccc(C(F)(F)F)c2)C(=O)N[C@@H]1c1ccc(C#N)nc1` has a remaining binding of 89.9% (cell-free assay; competition with immobilised ligand; 1 µM).
`C[C@H]1CCN(c2nccc(-c3cnn4ncccc34)n2)C1` has a remaining binding of 100% (binding; 1 µM).
